Laboratory results taken from ChEMBL document CHEMBL1821698, “Synthesis and biological activities of (R)- and (S)-N-(4-Methoxyphenyl)-N,2,6-trimethyl-6,7-dihydro-5H-cyclopenta[d]pyrimidin-4-aminium chloride as potent cytotoxic antitubulin agents” (J Med Chem, 2011).
pEC50, pIC50: −log10 of the molar value. The source made the active and inactive calls. No cut-off for these calls is given here.

Columns and labels:
tubulin (Bos taurus) [1] = assay: Displacement of [3H]colchicine from bovine brain tubulin at 5 uM
HeLa [2] = assay: Relative resistance ratio of IC50 for beta3-tubulin overexpressing human HeLa cells to IC50 for human HeLa cells; type: functional
HeLa [3] = assay: Antiproliferative activity against human HeLa cells; type: functional, cell-based
SK-OV-3 [4] = assay: Antiproliferative activity against MDR-1-6/6 overexpressing human SKOV3 cells; type: functional, cell-based
SK-OV-3 [5] = assay: Antiproliferative activity against human SKOV3 cells; type: functional, cell-based
HeLa [6] = assay: Antiproliferative activity against beta3-tubulin overexpressing human HeLa cells; type: functional, cell-based
SK-OV-3 [7] = assay: Relative resistance ratio of IC50 for MDR-1-6/6 overexpressing human SKOV3 cells to IC50 for human SKOV3 cells; type: functional
[8] = Inhibition of microtubule polymerization in A-10 cells; conditions: A10
MDA-MB-435 [9] = assay: Cell cycle arrest in human MDA-MB-435 cells assessed as accumulation of cells at G2/M phase at 3 times IC50 after 18 hrs by flow cytometry; type: functional
[10] = Ratio of EC50 for microtubule depolymerization in A-10 cells to IC50 for human MDA-MB-435 cells
tubulin (Bos taurus) [11] = assay: Displacement of [3H]colchicine from bovine brain tubulin using purified tubulin at 1 uM
[12] = Inhibition of bovine brain tubulin assembly
MDA-MB-435 [13] = assay: Antiproliferative activity against human MDA-MB-435 cells by SRB assay; type: functional, cell-based
Method in brief: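 SRB assay on drug-sensitive MDA-MB-435 cells; IC50 is the concentration giving 50% inhibition of proliferation, n = 3.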

MDA-MB-435 [14] = assay: Cell cycle arrest in human MDA-MB-435 cells assessed as accumulation of cells at subG1 phase at 3 times IC50 after 18 hrs by flow cytometry; type: functional, cell-based

| Compound | inhibition (tubulin (Bos taurus) [1]) [%] | Ratio IC50 (HeLa [2]) | pIC50 (HeLa [3]) | pIC50 (SK-OV-3 [4]) | pIC50 (SK-OV-3 [5]) | pIC50 (HeLa [6]) | Ratio IC50 (SK-OV-3 [7]) | pEC50 [8] | Activity (MDA-MB-435 [9]) [%] | Ratio [10] | inhibition (tubulin (Bos taurus) [11]) [%] | pIC50 [12] | pIC50 (MDA-MB-435 [13]) | Activity (MDA-MB-435 [14]) |
| --- | --- | --- | --- | --- | --- | --- | --- | --- | --- | --- | --- | --- | --- | --- |
| COc1ccc(N(C)c2nc(C)nc3c2C[C@@H](C)C3)cc1.Cl | 77 | 0.7 | 7.03 | 6.92 | 7.07 | 7.17 | 1.4 | 6.56 | 91.4 | 5 | 37 | 5.68 | 7.29 |  |
| COc1ccc(/C=C\c2cc(OC)c(OC)c(OC)c2)cc1O [COMBRETASTATIN A4] | 98 |  |  | 7.66 | 8.22 |  |  | 7.89 | 88.4 |  | 85 |  | 8.47 |  |
| CC(=O)O[C@H]1C(=O)[C@@]2(C)[C@H]([C@H](OC(=O)c3ccccc3)[C@]3(O)C[C@H](OC(=O)[C@H](O)[C@@H](NC(=O)c4ccccc4)c4ccccc4)C(C)=C1C3(C)C)[C@]1(OC(C)=O)CO[C@@H]1C[C@@H]2O [PACLITAXEL] |  |  |  | 5.31 | 8.53 |  |  |  |  |  |  |  |  |  |
| COc1ccc(N(C)c2nc(C)nc3c2C[C@H](C)C3)cc1.Cl | 93 | 0.7 | 7.72 | 7.20 | 7.79 | 7.88 | 3.8 | 7.64 | 49.2 | 2 | 70 | 5.89 | 7.92 | Active |
| COc1ccc(N(C)c2nc(C)nc3c2CC(C)C3)cc1.Cl (racemic) | 87 | 0.6 | 7.43 | 7.22 | 7.46 | 7.62 | 1.8 | 7.25 | 65.9 | 3 | 59 | 5.82 | 7.77 | Active |
